Published values of several laboratories.
Each line is one published result; the experiments were not run side by side. pEC50, pIC50: −log10 of the molar value.
Cell line: MDA-MB-231
Observed: cell growth or viability

| Structure (SMILES) | assay | setting | endpoint | value |
| --- | --- | --- | --- | --- |
| COc1cc2c(cc1OS(N)(=O)=O)CCN(Cc1cccc(OC)c1OC)C2 | WST-1 | 96 h | GI50 | 0.888 µM |
| COc1ccc(-c2cn(-c3cc(=O)oc4ccc(Br)cc34)nn2)cc1 | imaging | 72 h | CC50 | 10.7 µM |
| C[C@]12CCCN1CC1=NNC(=O)c3cc(F)cc4[nH]c2c1c34 | ATP luminescence | 7 days | pEC50 | ~5.05 |
| COc1cccc2c1C(=O)c1c(O)c3c(c(O)c1C2=O)C[C@@](O)(C(=O)CO)C[C@@H]3O[C@H]1C[C@H](N)[C@H](O)[C@H](C)O1 | MTT | 100 µM, 24 h | viability | 4.1% |
| CCCCCCCC(=O)NCC(=O)OC | MTT | 10 µM, 48 h | inhibition | 10% |
| O=C1CCCCC1=C1Sc2nc3ccc(S(=O)(=O)N4CCCC4)cc3nc2S1 | MTT | 3.125 µM, 24 h | viability | 69.8% |
| COc1ccc(-c2nc3ccc(C)cc3[nH]2)cc1O | MTT | 48 h | pIC50 | 4.26 |
| COc1cc2c(cc1O)CCN(Cc1cccc(OC)c1OC)C2 | WST-1 | 96 h | GI50 | > 100 µM |
| CCOc1c(OC)cc(CN2CCc3cc(O)c(OC)cc3C2)cc1OC | WST-1 | 96 h | GI50 | 0.3 µM |
| N#CC(C(=O)Nc1cccc(C(F)(F)F)c1)=C1Sc2nc3ccc(S(=O)(=O)N4CCCC4)cc3nc2S1 | MTT | 100 µM, 24 h | viability | 12.9% |
| COc1cc2c(cc1OS(N)(=O)=O)CCN(Cc1cccc(NC(C)=O)c1)C2 | WST-1 | 96 h | GI50 | > 100 µM |
| Clc1ccc(Cn2c(-c3ccc(Cl)cc3)nc3ccccc32)cc1 | MTT |  | pIC50 | 5.13 |
| COc1cc2c(cc1O)CCN(Cc1cccc(OC(C)C)c1)C2 | WST-1 | 96 h | GI50 | 86 µM |
| C[C@]12CC[C@@H]3c4ccc(O)cc4CC[C@H]3[C@@H]1CC[C@@H]2O | ATP luminescence | 72 h | EC90 | 40.1 µM |
| O=[N+]([O-])c1ccc(-c2nc3ccccc3[nH]2)cc1 | MTT | 48 h | pIC50 | 4.57 |
| CCOC(=O)C(C(C)=O)=C1Sc2nc3ccc(S(=O)(=O)N4CCCC4)cc3nc2S1 | MTT | 50 µM, 24 h | viability | 8.1% |
| CCOc1ccc(-c2nc3ccc(C)cc3[nH]2)cc1 | MTT | 48 h | pIC50 | 4.88 |
| CCOc1cc(CN2CCc3cc(O)c(OC)cc3C2)cc(OCC)c1OCC | WST-1 | 96 h | GI50 | > 100 µM |
| COc1cc2c(cc1OS(N)(=O)=O)CCN(Cc1cccc(OS(N)(=O)=O)c1)C2 | WST-1 | 96 h | GI50 | 34.9 µM |
| CCc1cc(CN2CCc3cc(O)c(OC)cc3C2)cc(CC)c1CC | WST-1 | 96 h | GI50 | 26 µM |
| COc1ccc(-c2nc3ccc(C)cc3[nH]2)cc1OC | MTT | 48 h | pIC50 | 4.28 |
| CC(=O)O[C@H]1C(=O)[C@@]2(C)[C@H]([C@H](OC(=O)c3ccccc3)[C@]3(O)C[C@H](OC(=O)[C@H](O)[C@@H](NC(=O)c4ccccc4)c4ccccc4)C(C)=C1C3(C)C)[C@]1(OC(C)=O)CO[C@@H]1C[C@@H]2O | WST-1 | 96 h | GI50 | 0.002 µM |
| COc1cc2c(cc1OS(N)(=O)=O)CCN(Cc1cccc(O)c1)C2 | WST-1 | 96 h | GI50 | 41 µM |
| COc1cccc(-c2nc3ccccc3n2Cc2ccccc2)c1 | MTT |  | pIC50 | 4.36 |
| COc1cc2c(cc1O)CCN(Cc1cccc([N+](=O)[O-])c1)C2 | WST-1 | 96 h | GI50 | > 100 µM |
| COc1cccc(-c2nc3ccc(C)cc3[nH]2)c1 | MTT | 48 h | pIC50 | 4.81 |
| COc1cc(OC)c(CN2CCc3cc(OS(N)(=O)=O)c(OC)cc3C2)c(OC)c1 | WST-1 | 96 h | GI50 | > 100 µM |
| Cc1ccc2nc(-c3ccc(Cl)c(Cl)c3)[nH]c2c1 | MTT | 48 h | pIC50 | 4.22 |
